Calls of active or inactive are those of the source. No cut-off for these calls is given here.
Experiments:
[1] = Cytotoxicity against HELF assessed as cell viability after 6 days by MTT assay; type: cell-based; conditions: human, HELF cells
Summary of the method: (§1)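 HELF exposed to rising ODN concentrations (up to 10 μM) for 6 days; viable cells measured by MTT. CC50 taken as concentration that cuts viability to 50%.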

Human betaherpesvirus 5 [2] = assay: Antimicrobial activity against 0.1 uM compound pretreated Human cytomegalovirus AD169 infected in HELF assessed as reduction in viral titer at 4 degC; type: functional, organism-based
Summary of the method: (§2)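 HCMV AD169 (10^4 PFU) incubated with ODN at 0.1 μM at 4 or 37°C for various times; samples then diluted to bring ODN below an antivirally active level; residual infectivity titrated by plaque assay on HELF. Means ± SD of three independent experiments.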

Human betaherpesvirus 5 [3] = assay: Antimicrobial activity against 0.1 uM compound pretreated Human cytomegalovirus AD169 infected in HELF assessed as reduction in viral titer 37 degC; type: functional, organism-based; summary of the method: as §2
Human betaherpesvirus 5 [4] = assay: Antimicrobial activity against Human cytomegalovirus AD169 infected in 0.1 uM compound pretreated HELF assessed as inhibition of viral replication measured after 6 days post-infection; type: functional, organism-based
Summary of the method: (§3)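 HELF pretreated with ODN 1 h before infection with HCMV AD169 (MOI 1); ODN kept in medium after 2 h adsorption at 37°C. At 6 days p.i., cells plus supernatants sonicated and titrated by plaque assay on HELF; plaques counted microscopically, expressed as PFU/ml (log10) or % of control. IC50/IC90 by linear regression; duplicate wells, three independent experiments, means ± SD.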

Human betaherpesvirus 5 [5] = assay: Antimicrobial activity against Human cytomegalovirus AD169 infected in 1 uM compound pretreated HELF assessed as inhibition of viral replication measured after 6 days post-infection; type: functional, organism-based; summary of the method: as §3
Human betaherpesvirus 5 [6] = assay: Antimicrobial activity against Human cytomegalovirus AD169 infected in compound pretreated HELF assessed as inhibition of viral replication measured after 6 days post-infection; type: functional, organism-based; conditions: Human betaherpesvirus 5, AD169, HELF; summary of the method: as §3
[7] = Cytotoxicity against HELF assessed as cell viability by MTT assay after 6 days at <=10 uM; type: cell-based; conditions: human, 144 h; summary of the method: as §1

Row | IC50 (Human betaherpesvirus 5 [6]) [nM] | IC90 (Human betaherpesvirus 5 [6]) [µM] | Structure (SMILES) | CC50 at 144 h [1] [µM] | inhibition (Human betaherpesvirus 5 [2]) | inhibition (Human betaherpesvirus 5 [3]) | inhibition (Human betaherpesvirus 5 [4]) | inhibition (Human betaherpesvirus 5 [5]) | Activity [7]
1 | 3800 | > 10 | Cc1cn([C@H]2C[C@H](OP(=O)(O)O)[C@@H](COP(=O)(O)O[C@H]3C[C@H](n4cc(C)c(=O)[nH]c4=O)O[C@@H]3COP(=O)(O)O[C@H]3[C@@H](O)[C@H](n4cnc5c(=O)[nH]c(N)nc54)O[C@@H]3COP(=O)(O)O[C@H]3[C@@H](O)[C@H](n4ccc(N)nc4=O)O[C@@H]3COP(=O)(O)O[C@H]3C[C@H](n4cc(C)c(=O)[nH]c4=O)O[C@@H]3COP(=O)(O)O[C@H]3[C@@H](O)[C@H](n4cnc5c(=O)[nH]c(N)nc54)O[C@@H]3COP(=O)(O)O[C@H]3C[C@H](n4cc(C)c(=O)[nH]c4=O)O[C@@H]3COP(=O)(O)O[C@H]3C[C@H](n4cc(C)c(=O)[nH]c4=O)O[C@@H]3COP(=O)(O)O[C@H]3C[C@H](n4cc(C)c(=O)[nH]c4=O)O[C@@H]3COP(=O)(O)O[C@H]3C[C@H](n4cc(C)c(=O)[nH]c4=O)O[C@@H]3COP(=O)(O)O[C@H]3[C@@H](O)[C@H](n4cnc5c(=O)[nH]c(N)nc54)O[C@@H]3COP(=O)(O)O[C@H]3[C@@H](O)[C@H](n4ccc(N)nc4=O)O[C@@H]3COP(=O)(O)O[C@H]3C[C@H](n4cc(C)c(=O)[nH]c4=O)O[C@@H]3COP(=O)(O)O[C@H]3[C@@H](O)[C@H](n4cnc5c(=O)[nH]c(N)nc54)O[C@@H]3COP(=O)(O)O[C@H]3C[C@H](n4cc(C)c(=O)[nH]c4=O)O[C@@H]3COP(=O)(O)O[C@H]3C[C@H](n4cc(C)c(=O)[nH]c4=O)O[C@@H]3COP(=O)(O)O[C@H]3C[C@H](n4cc(C)c(=O)[nH]c4=O)O[C@@H]3COP(=O)(O)O[C@H]3C[C@H](n4cc(C)c(=O)[nH]c4=O)O[C@@H]3COP(=O)(O)O[C@H]3[C@@H](O)[C@H](n4cnc5c(=O)[nH]c(N)nc54)O[C@@H]3COP(=O)(O)O[C@H]3[C@@H](O)[C@H](n4ccc(N)nc4=O)O[C@@H]3COP(=O)(O)O[C@H]3C[C@H](n4cc(C)c(=O)[nH]c4=O)O[C@@H]3COP(=O)(O)O[C@H]3[C@@H](O)[C@H](n4cnc5c(=O)[nH]c(N)nc54)O[C@@H]3COP(=O)(O)O[C@H]3[C@@H](O)[C@H](n4ccc(N)nc4=O)O[C@@H]3COP(=O)(O)O[C@H]3C[C@H](n4cc(C)c(=O)[nH]c4=O)O[C@@H]3CO)O2)c(=O)[nH]c1=O | > 10 | inactive | inactive | Active | Active | Non-toxic
2 | 100 | 3.2 | Cc1cn([C@H]2C[C@H](OP(O)(=S)OC[C@H]3O[C@@H](n4ccc(N)nc4=O)[C@H](O)[C@@H]3OP(O)(=S)OC[C@H]3O[C@@H](n4cnc5c(=O)[nH]c(N)nc54)[C@H](O)[C@@H]3OP(O)(=S)OC[C@H]3O[C@@H](n4cc(C)c(=O)[nH]c4=O)C[C@@H]3OP(O)(=S)OC[C@H]3O[C@@H](n4ccc(N)nc4=O)[C@H](O)[C@@H]3OP(O)(=S)OC[C@H]3O[C@@H](n4cnc5c(=O)[nH]c(N)nc54)[C@H](O)[C@@H]3OP(O)(=S)OC[C@H]3O[C@@H](n4cc(C)c(=O)[nH]c4=O)C[C@@H]3OP(O)(=S)OC[C@H]3O[C@@H](n4cc(C)c(=O)[nH]c4=O)C[C@@H]3OP(O)(=S)OC[C@H]3O[C@@H](n4cc(C)c(=O)[nH]c4=O)C[C@@H]3OP(O)(=S)OC[C@H]3O[C@@H](n4cc(C)c(=O)[nH]c4=O)C[C@@H]3OP(O)(=S)OC[C@H]3O[C@@H](n4ccc(N)nc4=O)[C@H](O)[C@@H]3OP(O)(=S)OC[C@H]3O[C@@H](n4cnc5c(=O)[nH]c(N)nc54)[C@H](O)[C@@H]3OP(O)(=S)OC[C@H]3O[C@@H](n4cnc5c(=O)[nH]c(N)nc54)[C@H](O)[C@@H]3OP(O)(=S)OC[C@H]3O[C@@H](n4ccc(N)nc4=O)[C@H](O)[C@@H]3OP(O)(=S)OC[C@H]3O[C@@H](n4cnc5c(=O)[nH]c(N)nc54)[C@H](O)[C@@H]3OP(O)(=S)OC[C@H]3O[C@@H](n4ccc(N)nc4=O)[C@H](O)[C@@H]3OP(O)(=S)OC[C@H]3O[C@@H](n4cnc5c(=O)[nH]c(N)nc54)[C@H](O)[C@@H]3OP(O)(=S)OC[C@H]3O[C@@H](n4ccc(N)nc4=O)[C@H](O)[C@@H]3OP(O)(=S)OC[C@H]3O[C@@H](n4cnc5c(=O)[nH]c(N)nc54)[C@H](O)[C@@H]3OP(O)(=S)OC[C@H]3O[C@@H](n4ccc(N)nc4=O)[C@H](O)[C@@H]3OP(O)(=S)OC[C@H]3O[C@@H](n4ccc(N)nc4=O)[C@H](O)[C@@H]3OP(O)(=S)OC[C@H]3O[C@@H](n4cnc5c(=O)[nH]c(N)nc54)[C@H](O)[C@@H]3OP(O)(O)=S)[C@@H](CO)O2)c(=O)[nH]c1=O (some centres not stated) | > 10 | inactive | inactive | Active | Active | Non-toxic
3 | 200 | > 5 | Cc1cn([C@H]2C[C@H](OP(O)(=S)OC[C@H]3O[C@@H](n4cc(C)c(=O)[nH]c4=O)C[C@@H]3OP(O)(O)=S)[C@@H](OOP(O)(=S)O[C@H]3[C@@H](O)[C@H](n4ccc(N)nc4=O)O[C@@H]3COP(O)(=S)O[C@H]3[C@@H](O)[C@H](n4cnc5c(=O)[nH]c(N)nc54)O[C@@H]3COP(O)(=S)O[C@H]3[C@@H](O)[C@H](n4cnc5c(N)ncnc54)O[C@@H]3COP(O)(=S)O[C@H]3[C@@H](O)[C@H](n4cnc5c(=O)[nH]c(N)nc54)O[C@@H]3COP(O)(=S)O[C@H]3C[C@H](n4cc(C)c(=O)[nH]c4=O)O[C@@H]3COP(O)(=S)O[C@H]3[C@@H](O)[C@H](n4ccc(N)nc4=O)O[C@@H]3COP(O)(=S)O[C@H]3[C@@H](O)[C@H](n4ccc(N)nc4=O)O[C@@H]3COP(O)(=S)O[C@H]3C[C@H](n4cc(C)c(=O)[nH]c4=O)O[C@@H]3COP(O)(=S)O[C@H]3C[C@H](n4cc(C)c(=O)[nH]c4=O)O[C@@H]3COP(O)(=S)O[C@H]3[C@@H](O)[C@H](n4ccc(N)nc4=O)O[C@@H]3COP(O)(=S)O[C@H]3[C@@H](O)[C@H](n4cnc5c(=O)[nH]c(N)nc54)O[C@@H]3COP(O)(=S)O[C@H]3[C@@H](O)[C@H](n4cnc5c(N)ncnc54)O[C@@H]3COP(O)(=S)O[C@H]3[C@@H](O)[C@H](n4cnc5c(=O)[nH]c(N)nc54)O[C@@H]3COP(O)(=S)O[C@H]3C[C@H](n4cc(C)c(=O)[nH]c4=O)O[C@@H]3COP(O)(=S)O[C@H]3[C@@H](O)[C@H](n4cnc5c(N)ncnc54)O[C@@H]3COP(O)(=S)O[C@H]3[C@@H](O)[C@H](n4ccc(N)nc4=O)O[C@@H]3COP(O)(=S)O[C@H]3[C@@H](O)[C@H](n4ccc(N)nc4=O)O[C@@H]3COP(O)(=S)O[C@H]3C[C@H](n4cc(C)c(=O)[nH]c4=O)O[C@@H]3CO)O2)c(=O)[nH]c1=O (some centres not stated) | > 10 | inactive | inactive | Active | Active | Non-toxic
4 | 140 | 3.6 | Cc1cn([C@H]2C[C@H](OP(=O)(O)OC[C@H]3O[C@@H](n4ccc(N)nc4=O)[C@H](O)[C@@H]3OP(=O)(O)OC[C@H]3O[C@@H](n4cnc5c(=O)[nH]c(N)nc54)[C@H](O)[C@@H]3OP(=O)(O)OC[C@H]3O[C@@H](n4cc(C)c(=O)[nH]c4=O)C[C@@H]3OP(=O)(O)OC[C@H]3O[C@@H](n4ccc(N)nc4=O)[C@H](O)[C@@H]3OP(=O)(O)OC[C@H]3O[C@@H](n4cnc5c(=O)[nH]c(N)nc54)[C@H](O)[C@@H]3OP(=O)(O)OC[C@H]3O[C@@H](n4cnc5c(=O)[nH]c(N)nc54)[C@H](O)[C@@H]3OP(O)(=S)OC[C@H]3O[C@@H](n4cnc5c(=O)[nH]c(N)nc54)[C@H](O)[C@@H]3OP(O)(=S)OC[C@H]3O[C@@H](n4cnc5c(=O)[nH]c(N)nc54)[C@H](O)[C@@H]3OP(O)(=S)OC[C@H]3O[C@@H](n4cnc5c(=O)[nH]c(N)nc54)[C@H](O)[C@@H]3OP(O)(=S)OC[C@H]3O[C@@H](n4cnc5c(=O)[nH]c(N)nc54)[C@H](O)[C@@H]3OP(O)(O)=S)[C@@H](COP(=O)(O)O[C@H]3[C@@H](O)[C@H](n4cnc5c(N)ncnc54)O[C@@H]3COP(=O)(O)O[C@H]3[C@@H](O)[C@H](n4cnc5c(=O)[nH]c(N)nc54)O[C@@H]3COP(=O)(O)O[C@H]3[C@@H](O)[C@H](n4ccc(N)nc4=O)O[C@@H]3COP(=O)(O)O[C@H]3[C@@H](O)[C@H](n4cnc5c(N)ncnc54)O[C@@H]3COP(=O)(O)O[C@H]3[C@@H](O)[C@H](n4cnc5c(=O)[nH]c(N)nc54)O[C@@H]3COP(=O)(O)O[C@H]3[C@@H](O)[C@H](n4cnc5c(=O)[nH]c(N)nc54)O[C@@H]3COP(=O)(O)O[C@H]3[C@@H](O)[C@H](n4cnc5c(=O)[nH]c(N)nc54)O[C@@H]3COP(O)(=S)O[C@H]3[C@@H](O)[C@H](n4cnc5c(=O)[nH]c(N)nc54)O[C@@H]3COP(O)(=S)O[C@H]3[C@@H](O)[C@H](n4cnc5c(=O)[nH]c(N)nc54)O[C@@H]3CO)O2)c(=O)[nH]c1=O (some centres not stated) | > 10 | inactive | inactive | Active | Active | Non-toxic

— ChEMBL document CHEMBL1255259, “Phosphorothioate-modified oligodeoxynucleotides inhibit human cytomegalovirus replication by blocking virus entry” (Antimicrob Agents Chemother, 2008)
